Calls of active or inactive are those of the source. No cut-off for these calls is given here.
How the values were obtained:
[1] = Inhibition of human gamma-secretase expressed in HEK293 cells using Notch1-VP16-Gal4 as substrate after 24 hrs by Bright-Glo luciferase reporter gene assay; type: cell-based; details: HEK293, 24 h
How it was run: (§1)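 HEK293 cells transiently transfected with human SPPL2a, VP16-TNFα(aa1-76)-NTF substrate and Gal4-luciferase reporter (SPPL2a), or human Notch1-VP16-Gal4 plus Gal4-luciferase reporter relying on endogenous γ-secretase.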

[2] = Oral bioavailability in Balb/c mouse by LC/MS/MS analysis; type: ADME, organism-based; details: in vivo
[3] = molecular target: T1, Signal peptide peptidase-like 2A (Homo sapiens, UniProt Q8TCT8); assay: Inhibition of human SPPL2a expressed in HEK293 cells using GAL4-VP16 fusedTNFalpha (1 to 76)-NTF as substrate after 24 hrs by Bright-Glo luciferase reporter gene assay; type: cell-based; how it was run: as §1
T1 sequence (Q8TCT8 whole entry): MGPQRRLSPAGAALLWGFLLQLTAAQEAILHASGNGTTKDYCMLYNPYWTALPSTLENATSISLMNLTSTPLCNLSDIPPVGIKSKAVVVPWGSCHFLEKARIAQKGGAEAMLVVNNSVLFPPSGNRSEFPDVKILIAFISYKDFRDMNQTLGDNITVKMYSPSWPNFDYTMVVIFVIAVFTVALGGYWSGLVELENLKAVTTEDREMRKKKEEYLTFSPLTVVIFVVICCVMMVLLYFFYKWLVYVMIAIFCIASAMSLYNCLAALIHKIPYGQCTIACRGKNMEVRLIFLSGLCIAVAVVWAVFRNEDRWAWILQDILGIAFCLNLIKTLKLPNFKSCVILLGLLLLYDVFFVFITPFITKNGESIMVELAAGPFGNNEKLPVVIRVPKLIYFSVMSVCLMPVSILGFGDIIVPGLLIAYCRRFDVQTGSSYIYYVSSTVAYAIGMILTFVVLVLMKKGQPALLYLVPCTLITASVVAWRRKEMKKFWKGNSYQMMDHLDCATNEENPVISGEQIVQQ

[4] = molecular target: T2, Signal peptide peptidase-like 2A (Mus musculus, UniProt Q9JJF9); assay: Inhibition of mouse SPPL2a in A20 cells assessed as CD74/p8 accumulation by flow cytometry; type: cell-based
T2 sequence (Q9JJF9 whole entry): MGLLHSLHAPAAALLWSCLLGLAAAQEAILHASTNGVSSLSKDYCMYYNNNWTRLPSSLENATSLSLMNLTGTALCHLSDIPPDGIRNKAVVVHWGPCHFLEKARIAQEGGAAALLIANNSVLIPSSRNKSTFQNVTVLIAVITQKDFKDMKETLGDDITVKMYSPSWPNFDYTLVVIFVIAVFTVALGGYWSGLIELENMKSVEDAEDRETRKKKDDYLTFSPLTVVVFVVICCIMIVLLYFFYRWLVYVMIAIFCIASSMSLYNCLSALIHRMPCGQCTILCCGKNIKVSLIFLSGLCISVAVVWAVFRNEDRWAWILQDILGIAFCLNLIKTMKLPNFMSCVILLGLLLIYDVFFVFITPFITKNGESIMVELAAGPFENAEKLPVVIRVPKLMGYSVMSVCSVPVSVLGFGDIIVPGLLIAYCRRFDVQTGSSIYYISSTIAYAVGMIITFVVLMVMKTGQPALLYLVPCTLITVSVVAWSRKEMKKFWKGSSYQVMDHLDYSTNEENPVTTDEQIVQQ

[5] = tested on: Mus musculus; assay: In vivo inhibition of mouse gamma-secretase assessed as effect on Hes1 mRNA level in jejunum up to 100 mg/kg, po administered as single dose by RT-PCR method; type: organism-based
How it was run: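 Thymus and jejunum excised into RNALater, 4 °C overnight, washed, frozen at −80 °C; total RNA from 10 mg tissue by MagNA Pure LC; Hes1 measured by TaqMan real-time PCR; significance by two-tailed heteroscedastic Student's t-test.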

[6] = Clearance in Balb/c mouse at 5 mg/kg, iv by LC/MS/MS analysis; type: ADME, organism-based; details: in vivo
[7] = tested on: Mus musculus; assay: Dose normalized AUC in po dosed Balb/c mouse by LC/MS/MS analysis; type: ADME, organism-based; details: in vivo
[8] = tested on: Mus musculus; assay: In vivo inhibition of SPPL2a in mouse assessed as accumulation of CD74/p8 in splenocyte lysate at 1 to 3 mg/kg administered via oral gavage as single dose measured 16 hrs post dose by Western blot method; type: functional, organism-based
How it was run: (§2)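 Mice gavaged in 0.5% MC:0.5% Tween or PEG:D5W 3:1. Spleens dissociated, red cells lysed with ACK, 1 × 10^6 cells lysed with protease inhibitors; 18 μg lysate on 10% gel, blotted, CD74 full length and p8 detected with rat anti-mouse CD74 In-1 and Alexa488 anti-rat IgG, LiCor scan; p8/full-length ratio expressed as percent of reference compound ratio.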

[9] = tested on: Rattus norvegicus; assay: Dose normalized drug uptake in Wistar rat at 10 mg/kg, po bid measured up to 7 hrs by LC/MS/MS analysis; type: ADME, organism-based, Wister; details: in vivo
[10] = tested on: Rattus norvegicus; assay: Dose normalized Cmax in Wistar rat at 10 mg/kg, po bid measured up to 1 hr by LC/MS/MS analysis; type: ADME, organism-based, Wister; details: in vivo
[11] = Drug uptake in Lewis rat spleen at 30 mg/kg, po bid after 24 hrs by LC/MS/MS analysis; type: ADME, organism-based; details: read-out: Drug uptake
[12] = tested on: Mus musculus; assay: In vivo inhibition of SPPL2a in mouse assessed as accumulation of CD74/p8 in splenocyte lysate at 40 mg/kg administered via oral gavage as single dose measured 16 hrs post dose by Western blot method; type: functional, organism-based; how it was run: as §2

Row | IC50 [1] [µM] | bioavailability [2] [%] | IC50 [3] [µM] | IC50 [4] [µM] | clearance [6] [L/h/kg] | AUC/dose [7] [nM·h] | Druguptake/dose [9] [nM] | Cmax/dose [10] [µM] | concentration at 24 h [11] [µM] | Compound | Activity [5] | inhibition [8] | inhibition [12]
1 | 1.86 | 100 | 0.035 | 0.37 | 2.76 | 908 | – | – | – | Cc1ccccc1NC(=O)C[C@@H](C)C(=O)N[C@@H]1C(=O)N2CCCN2Cc2ccccc21 | Non-Toxic | – | –
2 | 6.1 | 94 | 0.077 | 0.137 | 0.3 | 6071 | 421 | 0.805 | 4.45 | Cc1ncc(F)cc1NC(=O)C[C@H](C(=O)N[C@@H]1C(=O)N2CC3(CC3)CN2C(=O)c2ccccc21)C1CC1 | – | inactive | Active
